Assays:
Liver microsomes = test: Intrinsic clearance in human liver microsomes; format: ADME, Microsome
How it was run: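 Metabolic depletion in pooled human liver microsomes (0.1 mg/mL protein), substrate 0.3 μmol/L, final DMSO 0.01%. Matrix: 100 mmol/L phosphate pH 7.4 with 0.1 mmol/L EDTA. Reaction started with an NADPH-generating system (β-NADP+, G6P, MgCl2, G6PDH) and run at 37 °C for 0 and 15 min. Quenched with acetonitrile/methanol plus internal standard; analysed by LC/MS/MS.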

[1] = Cmax in Sprague-Dawley rat at 10 mg/kg, po; format: ADME, organism-based; design: dose 10 mg/kg, route oral; settings: in vivo
How it was run: (§1)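 Fasted male Sprague-Dawley rats, n = 3 per route. IV dose 3 mg/kg from a 3 mg/mL solution in 1% ethanol–0.1 mol/L HCl–glucose. PO dose 10 mg/kg from a 2 mg/mL solution in 5% ethanol–0.1 mol/L HCl–glucose. Jugular blood sampled at 0.083 (iv only), 0.25, 0.5, 1, 2, 4, 6 and 8 h. Plasma deproteinized with acetonitrile plus internal standard, quantified by LC/MS/MS. Mean ± SEM of three animals.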

[2] = Volume of distribution at steady state in Sprague-Dawley rat at 3 mg/kg, iv; format: ADME, organism-based; design: dose 3 mg/kg, route intravenous; settings: in vivo, read-out: Vdss; how it was run: as §1
[3] = Plasma clearance in Sprague-Dawley rat at 3 mg/kg, iv; format: ADME, organism-based; design: dose 3 mg/kg, route intravenous; how it was run: as §1
[4] = AUC in Sprague-Dawley rat at 3 mg/kg, iv; format: ADME, organism-based; design: dose 3 mg/kg, route intravenous; settings: plasma; how it was run: as §1
[5] = Oral bioavailability in Sprague-Dawley rat at 10 mg/kg; format: ADME, organism-based; settings: in vivo; how it was run: as §1
[6] = Half life in Sprague-Dawley rat at 3 mg/kg, iv; format: ADME, organism-based; design: dose 3 mg/kg, route intravenous; settings: in vivo; how it was run: as §1
[7] = Tmax in Sprague-Dawley rat at 10 mg/kg, po; format: ADME, organism-based; design: dose 10 mg/kg, route oral; settings: in vivo; how it was run: as §1
[8] = AUC in Sprague-Dawley rat at 10 mg/kg, po; format: ADME, organism-based; design: dose 10 mg/kg, route oral; settings: plasma; how it was run: as §1

Row | intrinsic clearance (Liver microsomes) | SMILES | other results
1 | 460 µL/min/mg | COCc1cc(OC)c(-c2csc3c(N(CC4CCOCC4)CC4CC4)c(OC)nn23)c(OC)c1 | 
2 | 550 µL/min/mg | COCc1cc(OC)c(-c2csc3c(N(CC4CC4)CC4(F)CCOCC4)c(OC)nn23)c(OC)c1 | 
3 | 550 µL/min/mg | COCc1cc(OC)c(-c2csc3c(N(CC4CC4)CC4CCCOC4)c(OC)nn23)c(OC)c1 (configuration not stated) | 
4 | 870 µL/min/mg | COCc1cc(OC)c(-c2csc3c(N(CC4CC4)CC4CCCCO4)c(OC)nn23)c(OC)c1 (configuration not stated) | 
5 | 530 µL/min/mg | COCc1cc(OC)c(-c2csc3c(N(CC4CC4)CC4CCOC4)c(OC)nn23)c(OC)c1 (configuration not stated) | 
6 | 1020 µL/min/mg | COCc1cc(OC)c(-c2csc3c(N(CC4CC4)CC4CCCO4)c(OC)nn23)c(OC)c1 (configuration not stated) | 
7 | 960 µL/min/mg | COCCN(CC1CC1)c1c(OC)nn2c(-c3c(OC)cc(COC)cc3OC)csc12 | 
8 | 180 µL/min/mg | COCc1cc(OC)c(-c2csc3c(N(CC4CC4)C4CCOCC4)c(OC)nn23)c(OC)c1 | 
9 | 200 µL/min/mg | CCN(c1c(OC)nn2c(-c3c(OC)cc(COC)cc3OC)csc12)C1CCOCC1 | 
10 | 220 µL/min/mg | CCCN(c1c(OC)nn2c(-c3c(OC)cc(COC)cc3OC)csc12)C1CCOCC1 | 
11 | 180 µL/min/mg | COCc1cc(OC)c(-c2csc3c(N(CCC4CC4)C4CCOCC4)c(OC)nn23)c(OC)c1 | 
12 | 200 µL/min/mg | CCCCN(c1c(OC)nn2c(-c3c(OC)cc(COC)cc3OC)csc12)C1CCOCC1 | 
13 | 670 µL/min/mg | COCc1cc(OC)c(-c2csc3c(N(C(C)C)C4CCOCC4)c(OC)nn23)c(OC)c1 | 
14 | 360 µL/min/mg | COCc1cc(OC)c(-c2csc3c(N(CC(C)C)C4CCOCC4)c(OC)nn23)c(OC)c1 | 
15 | 340 µL/min/mg | CCCN(c1c(OC)nn2c(-c3c(OC)cc(COCC)cc3OC)csc12)C1CCOCC1 | 
16 | 150 µL/min/mg | CCCN(c1c(OC)nn2c(-c3c(OC)cc(C#N)cc3OC)csc12)C1CCOCC1 | 
17 | 370 µL/min/mg | CCCN(c1c(OC)nn2c(-c3c(Cl)cc(COC)cc3OC)csc12)C1CCOCC1 | 
18 | 220 µL/min/mg | CCCCN(c1c(OC)nn2c(-c3c(OC)cc(COCC)cc3OC)csc12)C1CCOCC1 | Cmax [1]: 540 ng/mL; Vd [2]: 6.32 L/kg; clearance [3]: 32.2 mL/min/kg; AUC [4]: 1580 ng·h/mL; bioavailability [5]: 23%; half-life [6]: 5.2 h; Tmax [7]: 0.5 h; AUC [8]: 1240 ng·h/mL
19 | 150 µL/min/mg | CCCCN(c1c(OC)nn2c(-c3c(OC)cc(C#N)cc3OC)csc12)C1CCOCC1 | 

Source: ChEMBL document CHEMBL2177001, “Design, synthesis, and structure-activity relationships of novel pyrazolo[5,1-b]thiazole derivatives as potent and orally active corticotropin-releasing factor 1 receptor antagonists” (J Med Chem, 2012)
